{"source": "paper PMC7086808", "about": "(Archives of Virology, 2009)", "key": {"[1]": {"conditions": "cited from earlier work"}, "[2]": {"test_system": "Coxsackie virus B5 (CVB5)", "assay": "Coxsackie virus B5 infection in mice", "format": "in vivo, BALB/c mice", "conditions": "for mean virus yield of hearts: plaque assay"}, "[3]": {"test_system": "CVB5 RNA", "assay": "Semi-quantitative detection of viral RNA by RT-PCR", "format": "cell-based, Coxsackie virus B5", "conditions": "cells treated after infection with 0.3-40 μg/ml"}, "[4]": {"assay": "MTT cytotoxicity assay", "format": "cell-based", "conditions": "human, HEp-2 cells (uninfected)", "procedure,_shortened": "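HEp-2 cells seeded at 2 × 10⁴/well and grown to subconfluence, then given serial twofold dilutions in test medium with 2% serum; four uninfected wells per dilution; compound re-added daily; controls had 0.05% DMSO. Read-out: MTT (5 mg/ml in PBS, 4 h), formazan dissolved in DMSO, OD at 540/690 nm. Expressed as % of untreated; CC50 derived; dilutions in triplicate.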"}, "[5]": {"test_system": "guinea pigs", "conditions": "single-dose oral administration; cited from earlier work"}, "[6]": {"test_system": "animals", "conditions": "cited from earlier work"}, "[7]": {"test_system": "mice", "conditions": "single-dose oral administration; cited from earlier work"}, "[8]": {"test_system": "Coxsackie virus B5 (CVB5)", "assay": "MTT/CPE antiviral assay, compound treatment before virus infection", "format": "cell-based", "procedure,_shortened": "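HEp-2 cells pretreated with twofold serial dilutions in MEM for 24 h at 37°C, 5% CO2. Compound then removed and cells washed twice with PBS before challenge with 100 TCID50/0.1 ml CVB5 for 1 h. After two more washes, cells kept in test medium until CPE appeared; scored microscopically and by MTT. IC50 and TI (CC50/IC50); mean ± SD of three experiments.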"}, "[9]": {"test_system": "Coxsackie virus B5 (CVB5)", "assay": "Virucidal assay", "format": "cell-based", "conditions": "Enterovirus B, B5|CVB5, HEp-2, 1 h", "procedure,_shortened": "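CVB5 suspension mixed with twofold serial dilutions (0.5 to 20 μg/ml) for 1 h at 37°C, then added to confluent HEp-2 cells for 1 h. Inoculum removed, cells rinsed with PBS and incubated in test medium. CPE scored by microscopy and MTT; IC50 derived as mean ± SD of three independent experiments.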"}, "[10]": {"test_system": "rats", "conditions": "single-dose oral administration; cited from earlier work"}, "[11]": {"test_system": "Coxsackie virus B5 (CVB5)", "assay": "MTT/CPE antiviral assay, compound treatment after virus infection", "format": "cell-based", "conditions": "for IC50: Enterovirus B", "procedure,_shortened": "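Confluent HEp-2 monolayers infected with CVB5 at 100 TCID50/0.1 ml for 1 h, washed with PBS, then overlaid with twofold serial dilutions in 2% serum test medium, dosed daily. CPE scored by light microscopy and quantified by MTT (OD 540/690 nm). IC50 derived, TI = CC50/IC50; mean ± SD from three independent experiments.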"}, "[12]": {"assay": "Storage stability of compound preparations", "format": "physicochemical", "conditions": "DMSO/test medium preparations; freezing and short-term storage (1 month at 4°C)"}}}
{"smiles": "CCOC(=O)c1c(CSc2ccccc2)n(C)c2cc(Br)c(O)c(CN(C)C)c12.Cl.O", "note": "[Arbidol, ethyl-6-bromo-4-[(dimethylamino)-methyl]-5-hydroxy-1-methyl-2-[(phenylthio)methyl]-indole-3-carboxylate hydrochloride monohydrate]", "values": [{"measurement": "half-life in cultured cells", "setting": "[1]", "value": "about 18 h"}, {"measurement": "lung index vs viral control group", "setting": "[2]; 25 mg/kg body weight/day p.o.", "value": "significantly lower"}, {"measurement": "mean virus yield of hearts", "setting": "[2]; 25 mg/kg body weight/day p.o. for 6 days", "value": "10^3 viral plaques/heart"}, {"measurement": "survival by day 30", "setting": "[2]; 25 mg/kg body weight/day p.o., eight mice per group", "value": "half of them had survived"}, {"measurement": "clinical observations during the 30-day period", "setting": "[2]; 50 mg/kg body weight/day p.o.", "value": "did not show abnormalities"}, {"measurement": "lung index vs normal group", "setting": "[2]; 50 mg/kg body weight/day p.o.", "value": "no significant difference"}, {"measurement": "lung index vs viral control group", "setting": "[2]; 50 mg/kg body weight/day p.o.", "value": "significantly lower"}, {"measurement": "mean virus yield of hearts", "setting": "[2]; 50 mg/kg body weight/day p.o. for 6 days", "value": "10^2 viral plaques/heart"}, {"measurement": "survival rate", "setting": "[2]; 50 mg/kg body weight/day p.o. once a day for 6 days", "value": "significantly enhanced"}, {"measurement": "body weight", "setting": "[2]; 50 mg/kg body weight/day p.o., 30-day period", "value": "slight weight loss"}, {"measurement": "ratio of CVB5 RNA to β-actin (RT-PCR)", "setting": "[3]", "value": "decreased with increasing dose"}, {"measurement": "CC50", "setting": "[4]", "value": 82.1, "unit": "µg/mL"}, {"measurement": "LD50 (50% lethal dose)", "setting": "[5]", "value": "4,000 mg/kg"}, {"measurement": "pathologic changes on long-term intake", "setting": "[6]; animals, clinical, hematological, biochemical, pathological data", "value": "did not show pathologic changes"}, {"measurement": "mutagenic or teratogenic activity", "setting": "[6]; at therapeutic doses", "value": "no mutagenic or teratogenic activity"}, {"measurement": "LD50 (50% lethal dose)", "setting": "[7]", "value": 687, "unit": "mg/kg"}, {"measurement": "IC50", "setting": "[8]; Enterovirus B, B5|CVB5, HEp-2", "value": "30.3 ± 1.6", "unit": "µg/mL"}, {"measurement": "TI (CC50/IC50)", "setting": "[8]; drug added before infection, HEp-2 cells", "value": 2.7}, {"measurement": "IC50", "setting": "[9]", "value": "2.66 ± 0.4", "unit": "µg/mL"}, {"measurement": "LD50 (50% lethal dose)", "setting": "[10]", "value": "3,000 mg/kg"}, {"measurement": "IC50", "setting": "[11]; B5|CVB5, HEp-2", "value": "6.62 ± 1.1", "unit": "µg/mL"}, {"measurement": "IC50", "setting": "[11]; B5|CVB5, read-out: 50% inhibitory concentration (IC50), CPE of CVB5", "value": "2.66 to 6.62", "unit": "µg/mL"}, {"measurement": "TI (CC50/IC50)", "setting": "[11]; drug added after infection, HEp-2 cells", "value": 12.45}, {"measurement": "efficacy of preparations upon storage", "setting": "[12]", "value": "did not appear to change"}]}
